The test system of data set [1] is Staphylococcus aureus. The data set can be described thus: Antibacterial activity against Staphylococcus aureus CIP54.146 after 18 hrs by broth microdilution method. The class given is functional. Particulars: CIP54.146, 18 h. In short, it runs like this:
(§1)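 CLSI broth microdilution with serial 2-fold dilutions from 0.06 to 64 μg/mL. Cation-adjusted Mueller–Hinton broth, inoculum 5 × 10^5 CFU/mL, incubated at 35 °C for 18 h. MIC taken as the lowest concentration with no visible growth.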
On the technique in general: Dilution methods test growth across graded concentrations, often in twofold steps.

The subject of another data set is Enterococcus faecalis. Nature of the data set: Antibacterial activity against Enterococcus faecalis ATCC 29212 after 18 hrs by broth microdilution method. The class given is functional. Particulars: ATCC 29212, 18 h. In short, it runs like this:
as §1

The target of data set [2] is T1, Enoyl-[acyl-carrier-protein] reductase [NADPH] FabI (Staphylococcus aureus, UniProt Q6GI75).
T1 sequence (Q6GI75 whole entry): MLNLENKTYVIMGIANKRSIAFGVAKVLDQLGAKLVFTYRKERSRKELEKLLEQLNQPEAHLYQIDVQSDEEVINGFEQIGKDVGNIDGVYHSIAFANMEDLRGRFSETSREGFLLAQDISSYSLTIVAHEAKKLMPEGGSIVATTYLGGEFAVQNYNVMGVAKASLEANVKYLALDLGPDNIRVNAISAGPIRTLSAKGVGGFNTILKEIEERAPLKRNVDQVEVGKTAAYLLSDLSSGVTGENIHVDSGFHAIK
Nature of the data set: Inhibition of Staphylococcus aureus recombinant FabI using trans-2-octenoyl N-acetylcysteamine thioester as substrate preincubated for 60 mins. The gist of the method: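 Recombinant S. aureus FabI (2 nM) in 50 mM ADA pH 6.5, 1 mM DTT, 0.006% Triton X-100, 50 mM NaCl. Preincubated 60 min at room temperature with 40 μM NADPH, 10 μM NADP+ and inhibitor in DMSO. Reaction started with 100 μM t-o-NAC. Inhibition versus untreated samples; IC50 by Langmuir fit.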

The test system of data set [3] is Escherichia coli. The data set can be described thus: Antibacterial activity against Escherichia coli C7 after 18 hrs by broth microdilution method. The format is functional. Particulars: C7, 18 h.
The next data set has as its system Streptococcus pneumoniae. The data set can be described thus: Antibacterial activity against Streptococcus pneumoniae D39 after 18 hrs by broth microdilution method. To be noted: D39, 18 h. The class given is functional. The gist of the method: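 CLSI broth microdilution with 2-fold dilutions from 0.06 to 64 μg/mL. Cation-adjusted Mueller–Hinton broth with 2.5% lysed horse blood, inoculum 5 × 10^5 CFU/mL, grown at 35 °C for 18 h in 5% CO2. MIC is the lowest concentration showing no visible growth.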

Data set [4] in a line: Cytotoxicity against human HepG2 cells. The class given is cell-based. Particulars: read-out: ED50 (the source's name).
The test system of another data set is Proteus mirabilis. The data set can be described thus: Antibacterial activity against Proteus mirabilis. The class given is functional.
A further data set deals with Haemophilus influenzae. The data set can be described thus: Antibacterial activity against Haemophilus influenzae. The format is functional.
For the next data set, the system named is Moraxella catarrhalis. Nature of the data set: Antibacterial activity against Moraxella catarrhalis. The class given is functional.
The subject of a further data set is Neisseria meningitidis. The data set can be described thus: Antibacterial activity against Neisseria meningitidis. The format is functional.
For a further data set, the system named is Neisseria gonorrhoeae. The data set can be described thus: Antibacterial activity against Neisseria gonorrhoeae. The class given is functional.
In data set [5] the test system is Escherichia coli. The data set can be described thus: Antibacterial activity against Escherichia coli. The class given is functional.
Data set [6] relates to Staphylococcus aureus. Nature of the data set: Antibacterial activity against methicillin-resistant Staphylococcus aureus NRS382 infected in Swiss mouse. The format is functional. In short, it runs like this: (§2)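 Murine lethal systemic infection by intraperitoneal MRSA challenge. A single subcutaneous dose was given 5 min after infection.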
For data set [7], the system named is Staphylococcus aureus. The data set can be described thus: Antibacterial activity against methicillin-resistant Staphylococcus aureus NRS384 infected in Swiss mouse. The format is functional. In short, it runs like this:
as §2

The subject of data set [8] is Staphylococcus aureus. The data set can be described thus: Antibacterial activity against methicillin-resistant Staphylococcus aureus NRS385 infected in Swiss mouse. The format is functional. In short, it runs like this:
as §2

Data set [9] concerns Staphylococcus epidermidis. Nature of the data set: Antibacterial activity against methicillin-resistant Staphylococcus epidermidis. The class given is functional.
For data set [10], the system named is Staphylococcus aureus. Nature of the data set: Antibacterial activity against methicillin-susceptible Staphylococcus aureus. The class given is functional.
Data set [11] concerns Staphylococcus aureus. The data set can be described thus: Antibacterial activity against community acquired methicillin-resistant Staphylococcus aureus. The format is functional.
The subject of data set [12] is Staphylococcus aureus. The data set can be described thus: Antibacterial activity against methicillin-resistant Staphylococcus aureus. The class given is functional.
Data set [13] has as its system Staphylococcus haemolyticus. Nature of the data set: Antibacterial activity against methicillin-resistant Staphylococcus haemolyticus. The format is functional.

Each structure is given as a SMILES string. Converted amounts (≈) assume the structure as drawn.

In the case of `CCc1cc(O)c(Oc2ccc(C(=O)NC)cc2F)cc1F`, the MIC in the data set with Staphylococcus aureus [1] was 1 µg/mL (≈ 3.25 µM); in the data set on Enterococcus faecalis it was above 32 µg/mL; with Escherichia coli [3], 8 µg/mL (≈ 26 µM); against Streptococcus pneumoniae it was above 32 µg/mL. Besides, in data set [2], the IC50 was determined as 0.082 µM. Also, in data set [4], the CC50 was above 32 µg/mL.
With `CCc1cc(O)c(Oc2ccccc2)cc1F`, the minimum inhibitory concentration (MIC) amounted to 0.062 µg/mL (≈ 0.267 µM) against Staphylococcus aureus [1], 32 µg/mL (≈ 138 µM) against Enterococcus faecalis, 1 µg/mL (≈ 4.31 µM) in the data set on Escherichia coli [3] and 16 µg/mL (≈ 68.9 µM) with Streptococcus pneumoniae. For the same compound, the IC50 in [2] was found to be 0.037 µM. Also, the CC50 in data set [4] was 16 µg/mL (≈ 68.9 µM).
In the case of `C[C@H]1COc2c(N3CCN(C)CC3)c(F)cc3c(=O)c(C(=O)O)cn1c23.C[C@H]1COc2c(N3CCN(C)CC3)c(F)cc3c(=O)c(C(=O)O)cn1c23.O` [LEVOFLOXACIN], the MIC90 against Proteus mirabilis was 0.06 µg/mL; in the data set with Haemophilus influenzae, 0.03 µg/mL; in the data set with Moraxella catarrhalis it was 0.03 µg/mL; against Neisseria meningitidis it was at most 0.008 µg/mL; in the data set on Neisseria gonorrhoeae it was 0.5 µg/mL; with Escherichia coli [5], at least 16 µg/mL.
With `CCc1ccc(Oc2ccc(C(=O)CCCO)cc2)c(O)c1`, the MIC was 0.062 µg/mL (≈ 0.206 µM) against Staphylococcus aureus [1], above 32 µg/mL in the data set with Enterococcus faecalis, 4 µg/mL (≈ 13.3 µM) in the data set with Escherichia coli [3] and 16 µg/mL (≈ 53.3 µM) against Streptococcus pneumoniae. For the same compound, in [2], the half-inhibitory concentration (IC50) is 0.048 µM. Besides, the CC50 in data set [4] was 16 µg/mL (≈ 53.3 µM).
On to `CCc1cc(O)c(Oc2ccccc2F)cc1F`, for which the minimum inhibitory concentration (MIC) with Staphylococcus aureus [1] amounted to 0.031 µg/mL (≈ 0.124 µM); with Enterococcus faecalis it was 32 µg/mL (≈ 128 µM); against Escherichia coli [3], 0.25 µg/mL (≈ 0.999 µM); in the data set with Streptococcus pneumoniae, 32 µg/mL (≈ 128 µM). Moreover, in data set [2], the half-inhibitory concentration (IC50) was found to be 0.008 µM. In addition, in [4], the CC50 stood at 16 µg/mL (≈ 63.9 µM).
Take `CCc1cc(OC)c(Oc2ccc(C(N)=O)cc2F)cc1F`: the minimal inhibitory concentration (MIC) in the data set on Staphylococcus aureus [1], against Enterococcus faecalis, in the data set with Escherichia coli [3] and in the data set on Streptococcus pneumoniae was above 32 µg/mL throughout. Further, in data set [2], the half-inhibitory concentration (IC50) worked out at 21 µM. Moreover, the CC50 in data set [4] is above 32 µg/mL.
Turning to `Oc1cc(Cl)ccc1Oc1ccc(Cl)cc1Cl` [TRICLOSAN], the MIC in the data set on Staphylococcus aureus [1] was determined as 0.031 µg/mL (≈ 0.107 µM); with Enterococcus faecalis, 2 µg/mL (≈ 6.91 µM); with Escherichia coli [3], 0.125 µg/mL (≈ 0.432 µM); with Streptococcus pneumoniae it was 8 µg/mL (≈ 27.6 µM). Moreover, in data set [4], the CC50 turned out to be 2 µg/mL (≈ 6.91 µM).
As to `CCc1cc(O)c(Oc2cccnc2N)cc1F`, the MIC was 0.5 µg/mL (≈ 2.01 µM) in the data set with Staphylococcus aureus [1], above 32 µg/mL in the data set with Enterococcus faecalis, 0.25 µg/mL (≈ 1.01 µM) against Escherichia coli [3] and above 32 µg/mL against Streptococcus pneumoniae. In addition, the IC50 in data set [2] was determined as 0.056 µM.
`CN[C@H](CC(C)C)C(=O)N[C@H]1C(=O)N[C@@H](CC(N)=O)C(=O)N[C@H]2C(=O)N[C@H]3C(=O)N[C@H](C(=O)N[C@H](C(=O)O)c4cc(O)cc(O)c4-c4cc3ccc4O)[C@H](O)c3ccc(c(Cl)c3)Oc3cc2cc(c3O[C@@H]2O[C@H](CO)[C@@H](O)[C@H](O)[C@H]2O[C@H]2C[C@](C)(N)[C@H](O)[C@H](C)O2)Oc2ccc(cc2Cl)[C@H]1O` [VANCOMYCIN]: the ED50 in the data set with Staphylococcus aureus [6] amounted to 6 mg/kg; in the data set on Staphylococcus aureus [7] it was 9.4 mg/kg; with Staphylococcus aureus [8], 5 mg/kg.
With `CCc1ccc(Oc2ccc(C(=O)N3CCNC(=O)C3)cc2F)c(O)c1`, the MIC in the data set with Staphylococcus aureus [1] was 1 µg/mL (≈ 2.79 µM); against Enterococcus faecalis, above 32 µg/mL; with Escherichia coli [3], 8 µg/mL (≈ 22.3 µM); against Streptococcus pneumoniae, above 32 µg/mL. Also, in data set [2], the half-inhibitory concentration (IC50) came out at 0.028 µM. The CC50 in data set [4] is above 32 µg/mL.
Take `CCc1cc(O)c(Oc2ccc(C#N)cc2F)cc1F`: the minimal inhibitory concentration (MIC) with Staphylococcus aureus [1] was 0.062 µg/mL (≈ 0.225 µM); against Enterococcus faecalis it was 32 µg/mL (≈ 116 µM); against Escherichia coli [3], 1 µg/mL (≈ 3.63 µM); with Streptococcus pneumoniae it was 8 µg/mL (≈ 29.1 µM). Also, the half-inhibitory concentration (IC50) in data set [2] was determined as 0.031 µM. The CC50 in [4] was found to be 16 µg/mL (≈ 58.1 µM).
For `CCc1cc(O)c(Oc2ccc(C(=O)O)cc2F)cc1F`, the minimum inhibitory concentration (MIC) was 8 µg/mL (≈ 27.2 µM) against Staphylococcus aureus [1], above 32 µg/mL in the data set with Enterococcus faecalis, above 32 µg/mL in the data set on Escherichia coli [3] and above 32 µg/mL in the data set with Streptococcus pneumoniae. For the same compound, the IC50 in data set [2] was found to be 0.18 µM. Also, the CC50 in [4] is above 32 µg/mL.
With `CC(=O)NC[C@H]1CN(c2ccc(N3CCOCC3)c(F)c2)C(=O)O1` [LINEZOLID], the MIC90 in data set [9] is 1 µg/mL (≈ 2.96 µM); with Staphylococcus aureus [10], 2 µg/mL (≈ 5.93 µM); in the data set on Staphylococcus aureus [11] it was 2 µg/mL (≈ 5.93 µM); against Staphylococcus aureus [12], at least 16 µg/mL; in data set [13], 1 µg/mL (≈ 2.96 µM).
On to `CCc1cc(O)c(Oc2cccnc2F)cc1F`, for which the MIC against Staphylococcus aureus [1] was 0.062 µg/mL (≈ 0.247 µM); against Enterococcus faecalis, above 32 µg/mL; against Escherichia coli [3], 0.25 µg/mL (≈ 0.995 µM); against Streptococcus pneumoniae it was above 32 µg/mL. The half-inhibitory concentration (IC50) in data set [2] was determined as 0.013 µM.
On to `CCc1cc(O)c(Oc2ccc[nH]c2=O)cc1F`, for which the MIC in the data set on Staphylococcus aureus [1], with Enterococcus faecalis, in the data set with Escherichia coli [3] and in the data set with Streptococcus pneumoniae was above 32 µg/mL in each case. Also, the IC50 in [2] is above 100 µM.
As for `CCc1cc(O)c(Oc2ccc(C(=O)N3CCNC(=O)C3)cc2F)cc1F`, the MIC against Staphylococcus aureus [1] is 0.25 µg/mL (≈ 0.664 µM); in the data set on Enterococcus faecalis it was above 32 µg/mL; in the data set with Escherichia coli [3], 4 µg/mL (≈ 10.6 µM); against Streptococcus pneumoniae, above 32 µg/mL. Moreover, the CC50 in data set [4] was above 32 µg/mL.

By MIC is commonly meant the lowest concentration that inhibits growth of the organism. Higher therefore signals a need for much substance. The term IC50 denotes the concentration needed to halve the response being measured. One may read the ED50 as the midpoint of the dose-response relation. A high value points to a need for a large dose.

These data come from ChEMBL document CHEMBL2176870 (J Med Chem, 2012).
